The source of these data is ChEMBL document CHEMBL2034977, “Discovery of CX-6258. A Potent, Selective, and Orally Efficacious pan-Pim Kinases Inhibitor” (ACS Med Chem Lett, 2012).

What all share (type): ADME, organism-based
Data set [1] in a line: Volume of distribution in iv dosed mouse. To be noted: in vivo. The gist of the method: (§1)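 Mouse pharmacokinetics after IV and oral dosing. Vehicle D5W. Clearance, volume of distribution, half-life, AUC over 0−24 h and oral bioavailability were derived. Each value is the average of four animals.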
A short description of data set [2]: Oral bioavailability in mouse. To be noted: in vivo. The gist of the method:
as §1

The species entered for data set [3] is Mus musculus. Kind of data set: Drug metabolism in mouse assessed as formation of 3-((5-(3-(1,4-diazepane-1-carbonyl)phenyl)furan-2-yl)methylene)-5-chloroindolin-2-one. To be noted: in vivo.
A short description of data set [4]: Half life in iv dosed mouse. To be noted: in vivo. The method in brief:
as §1

Data set [5] can be described thus: Clearance in iv dosed mouse. The settings on record: in vivo. The method in brief: as §1
A short description of data set [6]: AUC (0 to 24 hrs) in po dosed mouse. Also noted: time < 24 hr, route oral. To be noted: plasma. The gist of the method: as §1

A word on the Vd: it is the apparent volume that relates the amount in the body to the concentration in plasma or blood. A lower Vd goes with little distribution into tissue. What is called bioavailability is the share of a dose that reaches the circulation, judged against a reference dose that is usually intravenous. A higher bioavailability goes with much systemic uptake. By half-life is commonly meant how long it takes for the measured level to halve. Low readings indicate fast loss, high ones slow loss. By clearance is commonly meant the volume of plasma or blood freed of the substance per unit of time. What is called AUC(0-t) is the area under the concentration-time curve up to a stated or last time point.

Structures are written as SMILES.

Consider `CN1CCCN(C(=O)c2cccc(-c3ccc(/C=C4/C(=O)Nc5ccc(Cl)cc54)o3)c2)CC1`, for which the Vd in data set [1] worked out at 85 L/kg. In data set [2], the bioavailability was 23%. For the same molecule, in data set [3], the Drug metabolism result was “Active”. The same molecule showed a half-life in data set [4] of 27 h. Besides, in data set [5], the clearance is 35 mL/min/kg. Also, the AUC(0-t) at 24 h in data set [6] amounted to 1020 ng·h/mL.
